Laboratory results from the RNAGym collection of RNA variant scans (doi:10.1126/science.aae0568).
Variants at the floor of the assay were thinned out.

B1: tRNA (parent)
chain: GUUCCGUUGGCGUAAUGGUAACGCGUCUCCCUCCUAAGGAGAAGACUGCGGGUUCGAGUCCCGUACGGAACG

Variants of: B1
Assay: yeast fitness relative to wild type (ratio to wild type); higher = fitter; tRNA-Arg(CCU), competitive growth, 37 C, YPD
Method in brief: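 For this measurement, the tRNA-Arg(CCU) gene was varied by chemical synthesis at a 3% per-site mutation rate across 69 sites, and each variant was placed at the native genomic locus in Saccharomyces cerevisiae. The pooled strains went through a 24-hour competition in YPD at 37°C in six parallel replicates, with amplicons from start and end populations read by 100-nucleotide paired-end sequencing. Darwinian fitness relative to wild type followed from the change in each genotype's frequency. Genotypes needed ≥ 100 starting reads, and estimates < 0.5 were set to 0.5.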

First: GUUCCAUUGGCGUAAUAGUAACGCGUCUCCCUCCUAAGGAGAAGACUGCGGGUUCGAGUCCCGUACGGAACG
Second: GUUCCAUUGGCGUAAUAGUAACGCGUCUCCAUGCUAAAGAGAAGACUGCGGGUUCGAGUCCCGUACGGAACG
The yeast fitness of the first is higher: 0.633 for the first, at most 0.5 for the second.

Going from GUUCCAUUGGCGUAAUAGAAACGCGUCUCCGUCCUAAGGAGAAGACUGCGGGCACGAGUCCCGUACGGAACG to GUUCCAUUGGCGUAAUAGGAACGCGUCUCCCUCCUAAGGAGAAGACUGCGGGUUCGAGUCCCGUACGGAACG, the yeast fitness rises from at most 0.5 to 0.512.

Going from GUUCCAUUGGCGUAAUCGUAACGCGUCUCCCUCCUAAGGAGAAGACUGCGGGUUCGAGUCCCGUACGGAACG to GUUCCAUUGGCGUAAUCGUAACGCGUCUCCCUCCUACGGAGAAGACUGCGGGUUCGAGUCCCGUACGGAACG, the yeast fitness falls from 0.744 to 0.634.

First: GUUCCAUUGGCGUAAUCGUAACGCGUCUCCAUCCUUAGGAGAAGACUGCGGGUUGGAGUCCCAUACGGAACG
Second: GUUCCAUUGGCGUAAUCGUAACGCGUCUCCGUCCUAAGGAGAAGACUGCUGGAUCGAGUCCCGUACGGAACG
The yeast fitness of the first is lower: at most 0.5 for the first, 0.559 for the second.

GUUCCAUUGGCGUAAUCCUAACGCGUCUCCCUCCUAAGGAGAAGGCUGCGGGUUCGAGUCCCGUACGGAACG and GUUCCAUUGGCGUAAUCGUAACGCGUCUCCCUCCUAAGGAGAAGACUGCGAGUUCGAGUCCCGUACGGAACG cannot be ordered by yeast fitness: at most 0.5 for the first, at most 0.5 for the second.

Compared with GUUCCAUUGGCGUAAUCGUAACGCGUCUCCCUCCAAAGAAGAAGACUGCGGGUUGGAGUUCCGUACCGAACG, GUUCCAUUGGCGUAAUGAUAACGCGUCUCCCUCCUAAGGAGAAGACUGCGGGUUCGAGUCCCGUACGGAACG is higher in yeast fitness: at most 0.5 for the first, 0.824 for the second.

GUUCCAUUGGCGUAAUGAUAACGCGUCUCCCUCCUCAGGAGAAGACGGCGGGUUCGAGUCCCGUACGGAACG and GUUCCAUUGGCGUAAUGAUAACGCGUCUCUCUCCUAAGGAGAAGACUGCGGGUUGGAGUCCCGUACGGAACG cannot be ordered by yeast fitness: at most 0.5 for the first, at most 0.5 for the second.

Compared with GUUCCAUUGGCGUAAUGCUACCGCGUCUCCCUACUAAGGAGAAGACUGCGGGUUCGAGUCCCGUACGGAACG, GUUCCAUUGGCGUAAUGCUACCGCGUCUCCCUACUAAGGAGAAGACUGCGGAUUCGAGUCCCGUACGGAACG is lower in yeast fitness: 0.605 for the first, at most 0.5 for the second.

GUUCCAUUGGCGUAAUGCUAACGCGUCUCCCUCCUACGGAGAAGACUGCGGGUUCGAGUCCCGUACGGAACG and GUUCCAUUGGCGUAAUGCUAACGCGUCUCCCUCCUACGGAGAAGACUGCGGGUUCGAGUACCGAACGGAACG cannot be ordered by yeast fitness: at most 0.5 for the first, at most 0.5 for the second.

First: GUUCCAUUGGCGUAAUGCUAACGCGUCUCCCUCCUACGGAGAAGACUGCGGGUUCGAGUCCAGUACGGAACG
Second: GUUCCAUUGGCGUAAUGCUAAGGCGUCUCCCUGCUAAGGAGAAGACUGCGGGUUCGAGUCCCGUACGGAACG
The yeast fitness of the first is higher: 0.604 for the first, at most 0.5 for the second.

First: GUUCCAUUGGCGUAAUGCUAACGCGUCUCCCUCCUAAGGAGAAGACUGAGGGUUCGAGUCGCGUACGGAACG
Second: GUUCCAUUGGCGUAAUGUUAACGAGUCUCCCACCUAAAGAGAGGUCUGCGGAUUCGAGUCCCGUACGGAACG
The yeast fitness of the first is lower: at most 0.5 for the first, 0.641 for the second.

Compared with GUUCCAUUGGCGUAAUGGUAACACGUCUCCCUCCUAAGGAGAAGACUGCGGGUUCGAGUCCCGUACGGAACG, GUUCCAUUGGCGUAAUGGUAACACGUCUCCCUCCUAAGGAGGAGAUUGCGGGUUGGAGUCCCGUACGGAACG is lower in yeast fitness: 0.877 for the first, 0.522 for the second.

Compared with GUUCCAUUGGCGUAAUGGUAACACGUCUCCCUCCUAAGGAGAAGACAGCGGGUUCGACUCCCGUACGGAACG, GUUCCAUUGGCGUAAUGGUAACCCGUCUCCCUCCUAAGGAGAAGACUGCGGGUUCGAGUCCCGUACGGAACG is higher in yeast fitness: at most 0.5 for the first, 0.643 for the second.

GUUCCAUUGGCGUAAUGGUAACCCGUCUCGCUCCUAAGCAGAAGACUGCGGGUUCGAGUCCCGUACGGAACG and GUUCCAUUGGCGUAAUGGUAACCCGUCUCCCUCCUAAGGAGAAGACUGGAGGGUCGGGUCCCGUACGGAACG cannot be ordered by yeast fitness: at most 0.5 for the first, at most 0.5 for the second.

Compared with GUUCCAUUGGCGUAAUGGUAACCCGUCUCCCUCCUAAGGAGAAGACUGGGGGGUCGGGUCCCGUACGGAACG, GUUCCAUUGGCGUAAUGGUAACCCGUCUCCCUCCUAAGGAGAAGACUGCGGGUUCGAGUCUCGUACGGAACG is lower in yeast fitness: 0.567 for the first, at most 0.5 for the second.

GUUCCAUUGGCGUAAUGGUAACUGGUCUCCCUCCAAAGGAGAAGACUCCGGGUUCGAGUCCCGUACGGAACG and GUUCCAUUGGCGUAAUGGUAACGCAUCUCCCUCCUAAGGCGAAGACUGCGGGUUCGCGUCACGUACAGAACG cannot be ordered by yeast fitness: at most 0.5 for the first, at most 0.5 for the second.

Compared with GUUCCAUUGGCGUAAUGGUAACGCAUCUCCCUCCUAAGGAGAAGACUGCGGGUUCGAGUCCCGUACGGUACG, GUUCCAUUGGCGUAAUGGUAACGCAUCUCCCUCAUAAGGAGAAGACUGCGGGUUCGAAUCCCGUACGGAACG is lower in yeast fitness: 0.68 for the first, at most 0.5 for the second.

First: GUUCCAUUGGCGUAAUGGUAACGCAUCUCCCUCCUAAGGAGAAGACUGCGGGUUCGAGCCCCGUACGGAACG
Second: GUUCCAUUGGCGUAAUGGUAACGCCUCUCCCUCCUAAGGAGAAGACUGCGGGUUCGAGUCCCGUACGGAACG
The yeast fitness of the first is lower: at most 0.5 for the first, 0.866 for the second.

First: GUUCCAUUGGCGUAAUGGUAACGCCUCUCCCUCCUAAGGAGAAGACUGCGGGUUCGAGUCCCGUUCGGAACG
Second: GUUCCAUUGGCGUAAUGGUAACGCCUCUCCCUUCUAAGGAGAAGACUACGGGUUCGAGUCCCAUACGGAACG
The yeast fitness of the first is higher: 0.663 for the first, at most 0.5 for the second.
